Data published in ChEMBL document CHEMBL4513216, “Probing the Open Global Health Chemical Diversity Library for Multistage-Active Starting Points for Next-Generation Antimalarials” (ACS Infect Dis, 2020).

Test: Toxicity liver stage against HepG2, at 10uM
Format: cell-based
Design: test concentration 10 uM, cell line HepG2-A16-CD81EGFP
Conditions: human, HepG2-A16-CD81EGFP cells; read-out: INHIBITION
Outline: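 Uninfected HepG2-A16-CD81EGFP cells, 3 × 10^3 per well, 1536-well, plated on prespotted compound at 10 μM final, parasite-free screening media added to match infected plates; puromycin 10 μM positive, DMSO 0.5% negative; run in parallel with 48 h PbLuc assay at 37 °C, 5% CO2; viability by CellTiter-Glo luminescence, normalized to controls.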

SMILES	cytotoxicity at 10 µM
Cc1cc(N2CCCCC2)nc(N(CCO)CCO)c1C#N	-7.32%
CNC(=O)[C@@H]1COC[C@H]2CN(C(=O)c3ccc(C)c(F)c3)C[C@H]21	0.165%
Cc1nc(NCc2ccc(C)o2)cc(C(=O)N2CCOCC2)n1	-2.03%
CSCc1cccc(S(=O)(=O)NCCCn2ccnc2)c1	4.51%
COCCNc1ncc(-c2onc(C)c2C)c(-c2ccco2)n1	5.92%
O=S(=O)(N1CCN(CC2CC2)CC1)N1CCCC1c1ccco1 (stereo not given)	1.24%
CC(=O)N(Cc1ncc(C)o1)C1CCN(Cc2cccnc2)C1 (stereo not given)	15.3%
O=C(NC1CC1)c1cc(NC(=O)N2CCCC2)ccc1Cl	3.31%
CCc1noc(CN(CCC2CCCCC2)CC(N)=O)n1	5.76%
CC(C)(C)OC(=O)N1CCCN1C(=O)c1cccc(F)c1F	-10.3%
Cc1noc(C)c1CNc1c(N2CCCC2)cccc1N1CCCC1	6.17%
CCCn1nnnc1CN(c1ccc(N2CCOCC2)cc1)C(C)C	6.8%
CC(C)c1csc(C2CCCN(C(=O)c3ncccn3)C2)n1 (stereo not given)	6.3%
CCCn1c(C)cc(C(=O)CN2C(=O)c3ccccc3CS2(=O)=O)c1C	-1.94%
O=C(Nc1ccc(CCN2CCC(O)CC2)cc1)Nc1cccnc1	-7.15%
Cc1cc(-c2nnn(CCNS(C)(=O)=O)n2)ccc1F	-9.09%
O=C(O)C1(Oc2ccc3c(c2)OCO3)CCN(C2CCOCC2)CC1	-13.3%
Cc1cccc(-n2ncc3c2CCCC3NCc2cccc(O)c2)c1C (stereo not given)	3.11%
CN1CCc2[nH]cnc2C12CCN(C(=O)CCc1cccs1)CC2	-1.19%
COCC[C@]1(O)CCN(S(=O)(=O)c2ccc(C)cc2OC)C[C@H]1C	11.4%
CN(C)c1ccccc1C(=O)N1C[C@@H](CN2CCCCC2)[C@@H](CO)C1	-12.1%
COc1ccccc1Oc1ncccc1CNC(=O)[C@@H](C)NC(C)=O	-2.61%
Cc1occc1C(=O)N1CCC2(CCCN(CC3CCC3)C2=O)C1 (stereo not given)	-5.47%

SMILES	cytotoxicity at 10 µM
CC1CN(Cc2ccccn2)CCN1c1ccc2nncn2n1 (stereo not given)	-1.07%
CCc1ncncc1C(=O)N1CCN(Cc2ccsc2)CC1	0.956%
Cc1nc(CC(=O)N2CCCC(n3ccnc3C(C)C)C2)cs1 (stereo not given)	-0.354%
Cc1ccccc1C(C)NC(=O)CSCC#N (stereo not given)	-10.2%
Cc1nc2ccnn2c(C)c1CCC(=O)N1CCSCC1	-4.24%
CC(=O)NC1CCCN(C(=O)NCc2cc[nH]n2)C1 (stereo not given)	-11.5%
CCc1nc2n(n1)CC(NCc1cnc(-c3ccccc3)nc1)CC2 (stereo not given)	0.702%
CCc1nc2n(n1)CC(NCc1noc(-c3ccc(C)cc3)n1)CC2 (stereo not given)	-4.26%
CC(NC(=O)NCC1(c2ccc(F)cc2)CC1)c1nncn1C (stereo not given)	-4.75%
CCNc1cc2c(nn1)CCN(C(=O)C(C)c1c(C)noc1C)C2 (stereo not given)	-4.05%
O=C(CCn1nc(-c2cccs2)oc1=O)Nc1cccc(F)c1	-5.21%
CC(C)c1ncncc1C(=O)N1CCN(Cc2cccnc2)CC1	-5.85%
c1cnnc(N2CCCC2CNCc2nc(-c3cccs3)no2)c1 (stereo not given)	-7.69%
CC(C)n1ccc(C(=O)N2CCCC(n3cncn3)C2)n1 (stereo not given)	-0.312%
Cc1cc(C)c(CNC(=O)N2CCOC(c3ccccc3)C2)c(=O)[nH]1 (stereo not given)	0.0687%
Cc1cc(C)n(C2CCCN(C(=O)c3cn4cccnc4n3)C2)n1 (stereo not given)	-4.62%
CC(=O)Nc1nc(C(=O)N2CCCC(n3ccnc3)C2)cs1 (stereo not given)	-3.44%
Cc1cnn(CCNCc2ccc(C#N)cc2F)c1	-2.73%
CN(CC1CCCO1)C1CCN(CCc2ccccn2)CC1 (stereo not given)	-5.6%
Cn1nc2c(cc1=O)CN(Cc1coc(-c3cccs3)n1)CC2	-11.1%
c1ccc(OC[C@]23COC[C@H]2CN(c2ncccn2)C3)nc1	-14.1%
CC(C)CN1CC[C@@H]2[C@@H]1CCN2C(=O)N1CCCC1	-1%
